Bioassay records from PubChem.
Only some compounds are listed: those with a hit (about 3% of all), similar ones and a draw of the others.
aDG glyco act: activators of alpha-DG glycosylation, primary screen, uHTS, Pro5-aDG cells, AlphaScreen; alpha-DG glycosylation AlphaScreen (IIH6); 0% Pro5, 100% B10-LARGE cell signal; AID 624168, 2012; 360,000 tested, 0.22% active; activation, % at 10 µM;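 active means activation of at least 8% versus controls, or a plate z-score of at least 8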;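 further: Pro5 are CHO cells carrying HIG-tagged alpha-DG that lacks glycosylation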
GASC-1 inh: inhibitors of GASC-1 histone demethylase, primary screen, biochemical, fluorescence, DELFIA europium. Lysine-specific demethylase 4C (Homo sapiens), Q9H3R0. GST-JMJD2C(1-420) H3K9me3 demethylation. inhibition, % at 2.35 µM. 330,000 tested, 0.069% active;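 active means more than half of a compound's replicate wells show inhibition beyond 50%, single wells judged on their own value; inconclusive means some, but no more than half, of replicates pass 50% inhibition; inactive means no replicate passes 50% inhibition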;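 further: signal counts dimethyl H3K9 product captured on neutravidin plate; 0% = median of DMSO wells and 100% = 0.3 times that DMSO median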
Target sequence (Q9H3R0 1-420 limits assumed): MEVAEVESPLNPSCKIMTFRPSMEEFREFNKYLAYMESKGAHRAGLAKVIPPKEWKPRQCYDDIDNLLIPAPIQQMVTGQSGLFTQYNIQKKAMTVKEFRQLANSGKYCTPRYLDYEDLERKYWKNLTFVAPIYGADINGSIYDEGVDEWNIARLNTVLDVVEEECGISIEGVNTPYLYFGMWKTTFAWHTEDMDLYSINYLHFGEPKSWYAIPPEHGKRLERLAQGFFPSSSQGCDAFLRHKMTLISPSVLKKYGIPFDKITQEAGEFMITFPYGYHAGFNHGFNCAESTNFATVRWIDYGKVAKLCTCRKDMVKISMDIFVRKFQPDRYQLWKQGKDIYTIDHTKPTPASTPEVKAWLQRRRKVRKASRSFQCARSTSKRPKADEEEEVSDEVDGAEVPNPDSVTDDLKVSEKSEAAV
NPR2 activator: human GC-B receptor activators, primary screen, HEK293 GC-B cells, cGMP TR-FRET, EC30 CNP. activation, % at 10 µM. Atrial natriuretic peptide receptor 2 (Homo sapiens), P20594. 0% at EC30 CNP, 100% saturating CNP. 370,000 tested, 0.11% active. AID 1920062, 2024;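 active means activation at 10 µM reaching about 35% in either raw or pattern-adjusted values, limit read from the data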
Lipid droplet: inhibitors of hepatocyte lipid droplet formation, primary screen, imaging, high-throughput imaging, BODIPY stain; AML12 mouse hepatocytes, oleate lipid droplets; inhibition, % at 6.5 µM; 240,000 tested, 0.4% active; AID 1656, 2009;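 active means lipid droplet intensity inhibited by at least 50%, with more than 500 cells counted; inconclusive means wells with under 300 cells, treated as cytotoxic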
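System: AML12 hepatocytes (mouse). Probe or stimulus: oleic acid at 100 µM to induce lipid droplet formation. Times: overnight treatment with compound plus oleate. Detection: Image-based BODIPY and DAPI two-channel analysis. Evaluation: percent inhibition of filter-corrected integrated lipid droplet intensity per well.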
NPR1 activator: GC-A stimulated cGMP production enhancers – HEK293 GC-A cells, cGMP TR-FRET, EC30 ANP, primary screen. AID 1671463, 2021. 0% at EC30 ANP, 100% saturating ANP. 370,000 tested, 0.14% active. activation, % at 10 µM. Atrial natriuretic peptide receptor 1 (Homo sapiens), P16066; in the data active means activation above about 40%
GRIN3A LBD mod: binders of NR3A ligand-binding domain, primary screen, biophysical, differential scanning fluorimetry, uHTS | 340,000 tested, 2.5% active | AID 1259313, 2017 | NR3A LBD differential scanning fluorimetry, Tm shift; 0% = protein alone, 100% = glycine-bound protein | Glutamate receptor ionotropic, NMDA 3A (GRIN3A) ligand-binding domain | Tm shift relative to glycine control, % at 25 µM;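 active means melting temperature shift of at least 10% of the positive control shift, at one fixed dose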
Lipid drop inh: hepatocyte lipid droplet accumulation inhibitors, confirmation, imaging, AML12 mouse hepatocytes, single concentration, high-content; AID 463183, 2010; shares compounds with Lipid droplet; 870 tested, 65% active; BODIPY lipid droplet imaging; droplets induced with 100 µM oleic acid; inhibition, % at 5.2 µM;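 active means inhibition of lipid droplet metric at least 50%, with more than 300 cells in each of four replicates; inconclusive means wells under 300 cells, flagged as toxic or low count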;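 further: plate controls were DMSO with oleic acid for no effect and 5 µM Triacsin-C for full effect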
AML12 cytotox: AML12 hepatocyte cytotoxicity, counter-screen for hepatic lipid droplet formation project, imaging, DAPI nuclear morphology imaging. shares compounds with Lipid droplet. AML12 mouse hepatocytes; hits give high values; cells fed 100 µM oleate overnight. z-score at 5 µM. 870 tested, 3% active; in the data active means z-score above about 6.3;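 further: compound exposure lasted overnight at 37 °C before fixation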
AML12 tox ATP: AML12 hepatocyte cytotoxicity, confirmation, cytotoxicity control for hepatic lipid droplet formation project, cell-based, single concentration; AML12 mouse hepatocyte viability, ATP luminescence; cells loaded with 100 µM oleic acid; cytotoxicity, % at 50 µM; 530 tested, under 10 active; shares compounds with Lipid droplet;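 active means cytotoxicity above 50% in each of four replicates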;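 further: compound exposure lasted overnight at 37 °C before the ATP read; 0% = DMSO-treated cells and 100% = wells with no cells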
* = called active by the depositor; ? = inconclusive; . = not tested or not shown; ! = a repeat was not active.

SMILES	aDG glyco act	GASC-1 inh	NPR2 activator	Lipid droplet	NPR1 activator	GRIN3A LBD mod	Lipid drop inh	AML12 cytotox	others
CCOc1ccccc1NC(=O)CSc1nnc(Cn2c(=O)sc3ccccc32)n1C	0.1	5.8	-0.1	52.7*	-1.6	-1.8	41.0	-0.271
CCCCn1c(O)c(/C=C/C=C/C=Nc2ccccc2)sc1=S	0.0	1.9	0.1	60.9*	-6.6	4.7	34.2	0.243
CCCCOc1ccc(/C=c2\sc3ncnn3c2=O)cc1	-0.2	0.5	-4.7	.	67.2*	4.9	.	.
COc1ccc(CN2CCC(n3nccc3NC(=O)CCc3ccccc3)CC2)c(C)c1C	0.0	-3.9	-14.2	-8.8	-7.5	1.7	.	.
O=C(Nc1ccc(OCC(F)(F)C(F)F)cc1)c1ccncc1	1.9	-5.0	2.8	20.1	-1.5	-0.9	.	.
CCc1ccc(NC(=O)CSc2nnc(C)c(=O)n2N)cc1	0.9	-12.9	0.1	58.3*	-3.3	-0.7	89.1*	0.195	AML12 tox ATP=10.7
COC(=O)CSc1nnc(-c2c[nH]c3ccccc23)o1	0.0	-4.0	2.5	-7.7	-0.4	1.6	.	.
O=C(c1ccccn1)N1CCCC(N2CCN(c3ccc(F)cc3)CC2)C1 (stereo unspecified)	-0.2	-8.2	2.1	2.8	-0.6	-0.2	.	.
O=C(Nc1ccn(CCCNC2CCN(Cc3ccccc3)CC2)c(=O)n1)OCc1ccccc1	0.0	.	2.9	.	-0.8	.	.	.
O=C(Nc1ncc(S(=O)(=O)c2ccc([N+](=O)[O-])cc2)s1)c1ccc2ccccc2c1	0.2	17.7	-3.7	-2.0	-1.6	22.1*	.	.
Cc1cc(C(=O)CN2C(=O)c3ccccc3S2(=O)=O)c(C)n1-c1ccccc1	0.1	-0.3	8.7	64.7*	-2.2	0.6	24.1	-0.277
Cc1ccc2nc(N/N=C/c3ccccc3C#N)nc(-c3ccccc3)c2c1	0.3	-0.4	-7.4	.	5.4	-1.1	.	.
Cc1sc(NC(=O)Cc2ccc3c(c2)OCO3)nc1-c1ccc2c(c1)CCN2C(=O)c1ccccc1F	0.0	0.4	4.7	50.6*	3.2	-3.7	82.6*	0.173	AML12 tox ATP=3.2
CN(C)/C=N/n1cnc2ccccc2c1=O	0.2	4.6	0.3	61.1*	-1.0	-2.9	-23.7	-0.364
COc1ccc(-c2cc(C(F)(F)F)nc(SCCC(=O)NCc3ccccc3)n2)cc1	0.0	-0.5	-1.2	61.7*	-3.4	-2.3	-5.6	0.129
Cc1cc(C(=O)O[C@H]2CCC[C@]3(C(=O)N(Cc4ccccc4)c4ccccc43)[C@H]2NC(=O)CCc2ccccc2)no1	.	.	0.9	.	-3.7	.	.	.
COc1cccc(CNC(=O)CCCc2c[nH]c3ccccc23)c1	0.0	?	3.3	63.7*	1.0	-1.2	69.3*	0.224	AML12 tox ATP=17.1
O=Nc1c(-c2c(O)[nH]c3cc(Br)ccc23)[nH]c2ccccc12	-0.5	2.8	17.9	75.1*	33.4	5.8	111.8*	2.53	AML12 tox ATP=67.4*
Cn1ccc2ccc(-c3ccc4c(c3)[C@]3(CCC[C@@H](OCc5ccccc5)[C@@H]3NC(=O)CCc3ccccc3)C(=O)N4Cc3ccccc3)cc21	.	.	-3.3	.	-1.1	.	.	.
CCCCn1c(N)c(-c2nc3ccccc3s2)c2c([N+](=O)[O-])nn(CC)c(=O)c21	-0.2	-0.6	0.4	69.1*	12.6	-4.0	78.1*	-0.554	AML12 tox ATP=-4.8
CCOc1cc2[nH]c(=O)n(CCCC(=O)N(C)Cc3ccccc3)c(=O)c2cc1OCC	0.0	-25.3	-0.6	69.9*	-3.2	-4.5	107.2*	-0.476	AML12 tox ATP=10.3
COc1ccc(-c2csc(NC(=O)c3ccc(OCC(=O)N4CCOCC4)c(OC)c3)n2)cc1	-0.5	-3.5	7.8	83.0*	4.7	-5.3	107.3*	-0.564	AML12 tox ATP=53.1
CC(=O)c1sc(Nc2ccccc2)nc1C	0.2	.	-1.9	.	1.7	.	.	.
CCC(C(=O)NCc1ccc(C)o1)n1nc(C)c2c(C)n(-c3ccccc3)nc2c1=O (stereo unspecified)	0.4	-2.2	-6.3	24.5	-2.0	-3.0	.	.
Cc1ccc(NS(=O)(=O)c2ccc(NC(=O)c3ccccc3C(=O)O)cc2)cc1C	-0.1	8.2	5.8	.	2.1	-1.4	.	.
SMILES	aDG glyco act	GASC-1 inh	NPR2 activator	Lipid droplet	NPR1 activator	GRIN3A LBD mod	Lipid drop inh	AML12 cytotox	others
CCOc1ccc(CCNC(=O)Nc2cccc(OC)c2)cc1OCC	0.1	-18.8	1.2	125.4*	-1.0	1.2	109.6*	-0.61	AML12 tox ATP=9.0
NS(=O)(=O)c1ccc(CCNC(=O)COC(=O)CCSc2ccc(Cl)cc2)cc1	0.1	-15.4	-0.3	2.2	0.3	0.3	.	.
O=C(/C=C/c1ccc(Cl)cc1Cl)c1nc2ccccc2[nH]1	0.2	-17.5	-10.4	.	-3.2	-3.6	.	.
O=C(c1cccc(C(F)(F)F)c1)N1CC[C@H]2[C@H](CCCN2Cc2ccc(F)cc2)C1	.	.	2.4	.	3.8	.	.	.
Cc1nc(NC(=O)c2ccc(OCC(C)C)cc2)sc1Cc1ccc2c(c1)OCO2	0.1	-8.8	4.0	62.7*	-2.9	-3.1	97.7*	-0.179	AML12 tox ATP=6.3
Cc1cccc(CN2C(=O)N/C(=C/c3cc(C)n(-c4cc(C)ccn4)c3C)C2=O)c1	-0.2	-0.2	.	80.9*	.	-1.1	105.1*	-0.231	AML12 tox ATP=7.4
Cc1ccccc1CN1CCCCC(NC(=O)C2CCC2)C1=O (stereo unspecified)	.	.	0.7	.	0.4	.	.	.
